The source made the active and inactive calls. The rule behind the calls is not given here.
Legend:
[1] = Tmax in mouse at 50 mg/kg, po in 20% HP-beta-CD; assay type: ADME, organism-based; parameters: dose 50 mg/kg, route oral; details: in vivo
How it was run: (§1)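 Female Swiss Webster mice, 8 weeks old, given one oral gavage dose of 50 mg/kg as a 10 mg/mL preparation in the named vehicle (20% HPβCD suspension or 20% Kolliphor). Plasma sampled at about 0.25, 0.5, 1, 2, 4, 6, 8, 12 and 24 h, n = 3 per time point. Protein precipitated with 5 volumes acetonitrile, filtered, then LC-MS/MS. Values are averages of three mice.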

[2] = AUClast in mouse at 50 mg/kg, po in 20% Kolliphor; assay type: ADME, organism-based; parameters: time 0 - last, dose 50 mg/kg, route oral; details: plasma; how it was run: as §1
[3] = Drug uptake in mouse fat at 50 mg/kg, po in 20% HP-beta-CD measured at 8 hrs post dose; assay type: ADME, organism-based, Adipose tissue; parameters: dose 50 mg/kg, route oral; details: in vivo
How it was run: (§2)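 Female Swiss Webster mice, 8 weeks old, given a single 50 mg/kg oral gavage dose in 20% HPβCD or 20% Kolliphor. Tissues taken from three mice at 2 and 8 h post dose. Homogenized by probe sonication in PBS (1:4 w/v), protein precipitated with acetonitrile, and compound measured by LC-MS/MS in μM.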

[4] = system: Trypanosoma cruzi; assay: Antitrypanosomal activity against Trypanosoma cruzi Y luc infected in mouse assessed as inhibition of parasitemia at 50 mg/kg, po bid in 20% HP-beta-CD administered for 4 consecutive days starting on day 3 of infection measured on day 7 post infection relative to vehicle-treated control; assay type: functional, organism-based; parameters: dose 50 mg/kg
How it was run: (§3)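 Female Swiss Webster mice, 8 weeks old, infected ip with 10^5 T. cruzi Y luc trypomastigotes. Only mice with detectable luminescence on day 3 were treated. Compound given by oral gavage bid for four days, as a suspension in 20% HPβCD or a solution in 20% Kolliphor, five mice per group. Vehicle group and benznidazole 50 mg/kg served as controls. On day 7, mice were injected ip with 150 mg/kg d-luciferin and imaged after 5 min under isoflurane. Percent inhibition calculated against untreated mice; two-tailed paired t test.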

[5] = Drug uptake in mouse skeletal muscle at 50 mg/kg, po in 20% Kolliphor measured at 8 hrs post dose; assay type: ADME, organism-based, Muscle tissue; parameters: dose 50 mg/kg, route oral; details: in vivo; how it was run: as §2
[6] = system: Intestine; assay: Drug uptake in mouse intestine at 50 mg/kg, po in 20% Kolliphor measured at 8 hrs post dose; assay type: ADME, organism-based; parameters: dose 50 mg/kg, route oral; details: in vivo; how it was run: as §2
[7] = Drug uptake in mouse fat at 50 mg/kg, po in 20% Kolliphor measured at 8 hrs post dose; assay type: ADME, organism-based, Adipose tissue; parameters: dose 50 mg/kg, route oral; details: in vivo; how it was run: as §2
[8] = Half life in mouse at 50 mg/kg, po in 20% Kolliphor; assay type: ADME, organism-based; parameters: dose 50 mg/kg, route oral; details: in vivo; how it was run: as §1
[9] = system: Trypanosoma cruzi; assay: Antitrypanosomal activity against Trypanosoma cruzi Y luc infected in mouse assessed as inhibition of parasitemia at 50 mg/kg, po bid in 20% Kolliphor administered for 4 consecutive days starting on day 3 of infection measured on day 7 post infection relative to vehicle-treated control; assay type: functional; how it was run: as §3
[10] = Drug uptake in mouse skeletal muscle at 50 mg/kg, po in 20% HP-beta-CD measured at 8 hrs post dose; assay type: ADME, organism-based, Muscle tissue; parameters: dose 50 mg/kg, route oral; details: in vivo; how it was run: as §2
[11] = Cmax in mouse at 50 mg/kg, po in 20% HP-beta-CD; assay type: ADME, organism-based; parameters: dose 50 mg/kg, route oral; details: in vivo; how it was run: as §1
[12] = Clearance in mouse at 50 mg/kg, po in 20% HP-beta-CD; assay type: ADME, organism-based; parameters: dose 50 mg/kg, route oral; details: in vivo; how it was run: as §1
[13] = system: Mus musculus; assay: Toxicity in mouse assessed as change in appearance at 12.5 to 50 mg/kg, po bid in 20% HP-beta-CD; assay type: organism-based; parameters: dose 12.5-50 mg/kg, route oral; details: in vivo
How it was run: (§4)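 Mice in the four-day oral treatment study were given compound bid by gavage in 20% HPβCD or 20% Kolliphor. They were watched for weight loss, mobility problems and changes in appearance throughout dosing.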

[14] = system: Lung; assay: Drug uptake in mouse lung at 50 mg/kg, po in 20% HP-beta-CD measured at 8 hrs post dose; assay type: ADME, organism-based; parameters: dose 50 mg/kg, route oral; details: in vivo; how it was run: as §2
[15] = system: Intestine; assay: Drug uptake in mouse intestine at 50 mg/kg, po in 20% HP-beta-CD measured at 8 hrs post dose; assay type: ADME, organism-based; parameters: dose 50 mg/kg, route oral; details: in vivo; how it was run: as §2
[16] = system: Heart; assay: Drug uptake in mouse heart at 50 mg/kg, po in 20% HP-beta-CD measured at 8 hrs post dose; assay type: ADME, organism-based; parameters: dose 50 mg/kg, route oral; details: in vivo; how it was run: as §2
[17] = system: C2C12; assay: Cytotoxicity against mouse C2C12 cells up to 10 uM; assay type: cell-based
How it was run: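 Mouse C2C12 myoblasts infected with T. cruzi CA-I/72, then exposed at 24 h postinfection to compound at 10 μM down to 5 pM in 5-fold steps for 72 h at 37 °C. Cells fixed in paraformaldehyde, stained with DAPI and scored by automated imaging. Triplicate wells; uninfected and infected untreated wells as controls.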

[18] = system: Mus musculus; assay: Toxicity in mouse assessed as weight loss at 12.5 to 50 mg/kg, po bid in 20% Kolliphor; assay type: organism-based; parameters: dose 12.5-50 mg/kg, route oral; details: in vivo; how it was run: as §4
[19] = Half life in mouse at 50 mg/kg, po in 20% HP-beta-CD; assay type: ADME, organism-based; parameters: dose 50 mg/kg, route oral; details: in vivo; how it was run: as §1
[20] = Clearance in mouse at 50 mg/kg, po in 20% Kolliphor; assay type: ADME, organism-based; parameters: dose 50 mg/kg, route oral; details: in vivo; how it was run: as §1
[21] = Tmax in mouse at 50 mg/kg, po in 20% Kolliphor; assay type: ADME, organism-based; parameters: dose 50 mg/kg, route oral; details: in vivo; how it was run: as §1
[22] = system: Mus musculus; assay: Toxicity in mouse assessed as change in appearance at 12.5 to 50 mg/kg, po bid in 20% Kolliphor; assay type: organism-based; parameters: dose 12.5-50 mg/kg, route oral; details: in vivo; how it was run: as §4
[23] = target: Sterol 14-alpha demethylase (Trypanosoma cruzi (strain CL Brener), UniProt Q7Z1V1); assay: Binding affinity to Trypanosoma cruzi CYP51 by UV-vis titration method; details: read-out: Kd(app)
[24] = system: Mus musculus; assay: Toxicity in mouse assessed as mobility issues at 12.5 to 50 mg/kg, po bid in 20% Kolliphor; assay type: organism-based; parameters: dose 12.5-50 mg/kg, route oral; details: in vivo; how it was run: as §4
[25] = system: Trypanosoma cruzi; assay: Antitrypanosomal activity against Trypanosoma cruzi Y luc infected in mouse assessed as inhibition of parasitemia at 25 mg/kg, po bid in 20% HP-beta-CD administered for 4 consecutive days starting on day 3 of infection measured on day 7 post infection relative to vehicle-treated control; assay type: functional, organism-based; parameters: dose 25 mg/kg; how it was run: as §3
[26] = system: Mus musculus; assay: Toxicity in mouse assessed as mobility issues at 12.5 to 50 mg/kg, po bid in 20% HP-beta-CD; assay type: organism-based; parameters: dose 12.5-50 mg/kg, route oral; details: in vivo; how it was run: as §4
[27] = system: Liver; assay: Drug uptake in mouse liver at 50 mg/kg, po in 20% HP-beta-CD measured at 8 hrs post dose; assay type: ADME, organism-based; parameters: dose 50 mg/kg, route oral; details: in vivo; how it was run: as §2
[28] = system: Heart; assay: Drug uptake in mouse heart at 50 mg/kg, po in 20% Kolliphor measured at 8 hrs post dose; assay type: ADME, organism-based; parameters: dose 50 mg/kg, route oral; details: in vivo; how it was run: as §2
[29] = system: Liver; assay: Drug uptake in mouse liver at 50 mg/kg, po in 20% Kolliphor measured at 8 hrs post dose; assay type: ADME, organism-based; parameters: dose 50 mg/kg, route oral; details: in vivo; how it was run: as §2
[30] = AUClast in mouse at 50 mg/kg, po in 20% HP-beta-CD; assay type: ADME, organism-based, Plasma; parameters: time 0 - last, dose 50 mg/kg, route oral; details: plasma; how it was run: as §1
[31] = system: Mus musculus; assay: Toxicity in mouse assessed as weight loss at 12.5 to 50 mg/kg, po bid in 20% HP-beta-CD; assay type: organism-based; parameters: dose 12.5-50 mg/kg, route oral; details: in vivo; how it was run: as §4
[32] = Cmax in mouse at 50 mg/kg, po in 20% Kolliphor; assay type: ADME, organism-based; parameters: dose 50 mg/kg, route oral; details: in vivo; how it was run: as §1
[33] = system: Lung; assay: Drug uptake in mouse lung at 50 mg/kg, po in 20% Kolliphor measured at 8 hrs post dose; assay type: ADME, organism-based; parameters: dose 50 mg/kg, route oral; details: in vivo; how it was run: as §2

Sterol 14-alpha demethylase, sequence (Q7Z1V1 whole entry): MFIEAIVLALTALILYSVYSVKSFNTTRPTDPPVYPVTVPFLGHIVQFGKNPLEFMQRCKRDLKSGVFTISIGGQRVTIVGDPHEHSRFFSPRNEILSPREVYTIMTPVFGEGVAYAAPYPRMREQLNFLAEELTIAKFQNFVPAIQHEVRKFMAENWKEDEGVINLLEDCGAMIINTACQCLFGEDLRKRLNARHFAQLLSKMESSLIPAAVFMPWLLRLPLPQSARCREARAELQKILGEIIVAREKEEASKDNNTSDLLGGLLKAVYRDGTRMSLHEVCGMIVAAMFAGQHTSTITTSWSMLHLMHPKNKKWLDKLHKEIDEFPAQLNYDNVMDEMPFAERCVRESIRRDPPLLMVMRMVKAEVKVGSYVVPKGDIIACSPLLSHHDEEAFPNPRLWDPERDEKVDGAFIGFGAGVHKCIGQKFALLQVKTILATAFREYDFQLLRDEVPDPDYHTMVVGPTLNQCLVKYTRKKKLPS

Compound: O=C(N[C@H](Cc1c[nH]c2ccccc12)C(=O)Nc1ccncc1)c1ccc(N2CCN(c3ccc(F)cc3F)CC2)cc1F
- Tmax [1]: 4.67 h
- AUC(0-t) [2]: 29.6 µM·h
- Drug uptake [3]: Active
- inhibition [4]: Active
- Drug uptake [5]: Active
- Drug uptake [6]: Active
- Drug uptake [7]: Active
- half-life [8]: 4.39 h
- inhibition in vivo at 50 mg/kg [9]: 98.4%
- Drug uptake [10]: Active
- Cmax [11]: 3.27 µM
- CL/F [12]: 42.8 mL/min/kg
- Activity [13]: Non-toxic
- Drug uptake [14]: Active
- Drug uptake [15]: Active
- Drug uptake [16]: Active
- Activity [17]: Non-toxic
- Activity [18]: Non-toxic
- half-life [19]: 6.88 h
- CL/F [20]: 38.8 mL/min/kg
- Tmax [21]: 2.33 h
- Activity [22]: Non-toxic
- Kd [23]: ≤ 10 nM
- Activity [24]: Non-toxic
- inhibition [25]: Active
- Activity [26]: Non-toxic
- Drug uptake [27]: Active
- Drug uptake [28]: Active
- Drug uptake [29]: Active
- AUC(0-t) [30]: 16.7 µM·h
- Activity [31]: Non-toxic
- Cmax [32]: 5.94 µM
- Drug uptake [33]: Active

Reference: ChEMBL document CHEMBL3352430, “4-Aminopyridyl-based CYP51 inhibitors as anti-Trypanosoma cruzi drug leads with improved pharmacokinetic profile and in vivo potency” (J Med Chem, 2014)
